Reference: PMC4873422 (Molecular cancer therapeutics, 2016)

Experiments:
Assay type in all cases: cell-based, human
Pa03C + CAF19 co-culture = experiment: Monolayer proliferation assay; conditions: 2:1 tumor:CAF co-culture, 72 h
Summary of the method: (§1)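 Monolayers were grown in DMEM with 10% serum at 37 °C, 5% CO2. Seeding was Pa03C tumor cells 2,000–3,000/well, EGFP-expressing CAF19 fibroblasts 4,000/well, or tumor plus CAFs at a 2:1 ratio. Test compound was added 24 h after seeding, and viability was read 72 h later. Dose-response data are Avg+SE, n=3–4. The 50% value came from a linear-regression fit at 50% survival.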

[1] = tested on: p-STAT3 (Y705) in Pa03C cells; experiment: Immunoblot of p-STAT3; conditions: 10 μM, 4 hr pre-treatment, IL-6 25 ng/mL 15 min
CAF19 cells = experiment: Monolayer proliferation assay; conditions: CAFs (CAF19), 72 h
Summary of the method: as §1

Pa03C cells = experiment: Monolayer proliferation assay; conditions: tumor cells (Pa03C), 72 h
Summary of the method: as §1

Panc10.05 cells = experiment: Cell viability / proliferation screen; conditions: 72 h, Avg ± SE, n=4–5
Summary of the method: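 Panc10.05 patient-derived PDAC cells (STR-verified) were grown in DMEM with 10% serum at 37 °C, 5% CO2. Monolayers were seeded at 2,000–3,000 cells/well, and test compound was added 24 h after seeding. MTS tetrazolium read-out was taken 72 h later. Data from 4–5 repeats were pooled, and ED50 was taken from a linear-regression fit where percent survival equalled 50%.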

Structure (SMILES)	IC50 (Pa03C + CAF19 co-culture) [µM]	phosphorylation of STAT3 at Y705 [1]	IC50 (CAF19 cells) [µM]	IC50 (Pa03C cells) [µM]	ED50 (Panc10.05 cells) [µM]
CN(CC(=O)N(Cc1ccc(C2CCCCC2)cc1)c1ccc(C(=O)O)c(O)c1)S(=O)(=O)c1c(F)c(F)c(F)c(F)c1F [BP-1-102]	16.4 ± 0.6	inhibited phosphorylation of STAT3 at Y705	15.2 ± 2.7	19.1 ± 0.9	
CN(CC(=O)N(Cc1ccc(C2CCCCC2)cc1)c1ccc(C(=O)O)cc1)S(=O)(=O)c1c(F)c(F)c(F)c(F)c1F [SH-4-54]	11.8 ± 1.1	inhibited phosphorylation of STAT3 at Y705	7.6 ± 0.9	9.2 ± 1.7	8.7 ± 1.9
